The nature of data set [1]: Half life in human liver microsomes at 1 uM preincubated for 5 mins followed by NADPH addition and measured by LC/MS/MS analysis. In kind it is ADME, microsome. Particulars: liver microsomes.
A short description of data set [2]: Intrinsic clearance in human liver microsomes at 1 uM preincubated for 5 mins followed by NADPH addition and measured after 45 mins by LC/MS/MS analysis. Particulars: read-out: CLH. In kind it is ADME, microsome.
Data set [3] can be described thus: Hepatic clearance in human liver microsomes at 1 uM preincubated for 5 mins followed by NADPH addition and measured after 45 mins by LC/MS/MS analysis. In kind it is ADME, microsome. (In general: Liver microsomes are a subcellular fraction often used to study metabolism.)
The nature of data set [4]: Intrinsic clearance in Sprague-Dawley rat liver microsomes at 1 uM preincubated for 5 mins followed by NADPH addition and measured after 45 mins by LC/MS/MS analysis. Particulars: read-out: CLH. In kind it is ADME, microsome.
Data set [5] can be described thus: Hepatic clearance in Sprague-Dawley rat liver microsomes at 1 uM preincubated for 5 mins followed by NADPH addition and measured after 45 mins by LC/MS/MS analysis. In kind it is ADME, microsome. An outline of the steps: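 Pooled liver microsomes at 0.5 mg/mL: human (mixed gender), male Sprague-Dawley rat, or male CD-1 mouse, with test compound at 1 μM, triplicate. In vitro t1/2 is scaled to CLint (45 mg microsomes/g liver; 45 g liver/kg scaling factor). CLhep uses well-stirred model with hepatic blood flow 21 (human), 70 (rat), 90 (mouse) mL/min/kg.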

Data set [6] in a line: Half life in Sprague-Dawley rat liver microsomes at 1 uM preincubated for 5 mins followed by NADPH addition and measured by LC/MS/MS analysis. It counts as ADME, microsome. Particulars: Sprague-Dawley, liver microsomes.
Data set [7] in a line: Intrinsic clearance in CD1 mouse liver microsomes at 1 uM preincubated for 5 mins followed by NADPH addition and measured after 45 mins by LC/MS/MS analysis. In kind it is ADME, microsome. Particulars: read-out: CLH.
The nature of data set [8]: Hepatic clearance in CD1 mouse liver microsomes at 1 uM preincubated for 5 mins followed by NADPH addition and measured after 45 mins by LC/MS/MS analysis. It counts as ADME, microsome.
A short description of data set [9]: Half life in CD1 mouse liver microsomes at 1 uM preincubated for 5 mins followed by NADPH addition and measured by LC/MS/MS analysis. It counts as ADME, microsome. To be noted: CD1, mouse, liver microsomes.
A short description of data set [10]: Maximum plasma concentration in BALB/c mouse at 25 mg/kg, po via gavage by […]. In kind it is ADME, organism-based. Further details: dose 25 mg/kg, route oral. An outline of the steps:
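Single oral gavage dose of 25 mg/kg in BALB/c mice; blood sampled at 1, 2, 4, 6, 10, 16, 24 h. Plasma is diluted in PBS with ketoconazole internal standard, extracted with 80% acetonitrile, dried and redissolved. Analysed by reversed-phase HPLC with UV at 291/250 nm, 0.1 μM detection limit. Lifetime is time until undetectable.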

The nature of data set [11]: Drug uptake in BALB/c mouse heart at 25 mg/kg, po via gavage measured after 4 hrs post dose by […]. In kind it is ADME, organism-based. Particulars: read-out: Drug uptake. An outline of the steps:
(§1)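 BALB/c mice get a single oral gavage dose of 25 mg/kg; tissues are collected 4 h post-dose. About 100 mg tissue is diluted 5-fold in PBS and homogenized. Homogenate is extracted as for plasma (ketoconazole internal standard, acetonitrile extraction) and quantified by HPLC-UV at 291 nm, 0.1 μM detection limit, n=2.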

Data set [12] is described as follows: Drug uptake in BALB/c mouse lungs at 25 mg/kg, po via gavage measured after 4 hrs post dose by […]. It counts as ADME, organism-based, Lung. To be noted: read-out: Drug uptake. An outline of the steps:
as §1

Data set [13] is described as follows: Drug uptake in BALB/c mouse spleen at 25 mg/kg, po via gavage measured after 4 hrs post dose by […]. It counts as ADME, organism-based. To be noted: read-out: Drug uptake. Summed up:
as §1

Data set [14] in a line: Drug uptake in BALB/c mouse blood at 25 mg/kg, po via gavage measured after 4 hrs post dose by […]. It counts as ADME, organism-based. Particulars: read-out: Drug uptake. Summed up:
as §1

Data set [15] in a line: Drug uptake in BALB/c mouse brain at 25 mg/kg, po via gavage measured after 4 hrs post dose by […]. It counts as ADME, organism-based. To be noted: read-out: Drug uptake. Summed up: as §1
Data set [16] can be described thus: Drug uptake in BALB/c mouse liver at 25 mg/kg, po via gavage measured after 4 hrs post dose by […]. In kind it is ADME, organism-based. To be noted: read-out: Drug uptake. Summed up: as §1
Data set [17] can be described thus: Lipophilicity, log P of the compound. It counts as physicochemical. To be noted: octanol/water.
Data set [18] has as its system Mus musculus. As to the kind of experiment: Drug metabolism in mouse plasma assessed as glucuronidation of the N-pyridinyl site formation at 25 mg/kg, po by HPLC analysis. It counts as ADME, organism-based. Particulars: in vivo.

The structures appear in SMILES notation.

As usually defined, the half-life is the time needed for the level to fall by half in the phase considered. In general, Cmax refers to the peak of the concentration-time curve. In general, logP refers to the decadic logarithm of the partition coefficient of the neutral form, usually between octanol and water. Higher therefore signals a more lipophilic compound.

With `O=C(N[C@@H](Cn1ccnc1)c1ccc(-c2ccc(F)cc2)cc1Cl)c1ccc(-c2nnc(-c3ccncc3)o2)cc1`, the half-life at 1 µM in data set [1] was 53 min; in [6] it was 54 min; in data set [9] it was 55 min. The values for the CLint scaled at 1 µM in data set [2], in data set [4] and in [7] were 23.5 mL/min/kg, 52.3 mL/min/kg and 99 mL/min/kg, respectively. Besides, the CLhep predicted at 1 µM in data set [3] was 11.1 mL/min/kg; in data set [5], 29.9 mL/min/kg; in data set [8], 47.1 mL/min/kg. This molecule registered a Cmax in data set [10] below 100 nM. The concentration at 4 h is 100 nM in [11]; 1000 nM in data set [12]; below 100 nM in data set [13]; below 100 nM in data set [14]; below 100 nM in [15]; 400 nM in data set [16]. In data set [17], this molecule came in with a logP of 5.27. Moreover, in data set [18], the Drug metabolism result was “Metabolite_Detected”.

These data come from ChEMBL document CHEMBL4257584, “Sterol 14α-Demethylase Structure-Based Optimization of Drug Candidates for Human Infections with the Protozoan Trypanosomatidae” (J Med Chem, 2018).
